Screens (PubChem BioAssay)
Myeloid diff 2: compounds promoting myeloid differentiation; ER-HoxA9 myeloid progenitors, lysozyme-GFP differentiation, flow cytometry; calls only at 10 µM; actives 1% (n = 360,000); AID 624256;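 active means normalized GFP-positive differentiation at or above the plate's own cutoff, the solvent-only control mean plus 3 SD; inconclusive means no clear call, values can overlap the other calls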;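 further: cells exposed to compound for four days before flow analysis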
NadD inh: inhibitors of Staphylococcus aureus NadD | purified NadD enzyme, colorimetric absorbance read-out | actives 0.78% (n = 360,000) | inhibition, % at 20 µM; in the data active means inhibition above about 26%
PP5 inh: PP5 (human) phosphatase inhibition; P53041; purified PP5c, OMFP substrate fluorescence; inhibition, % at 6.7 µM; actives 0.18% (n = 320,000);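 active means inhibition above the campaign's mean inhibition across all tested compounds plus 3 SD, cut at about 9.5% in these data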;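 further: 0% = DMSO only and 100% = 100 µM cantharidin control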
Target sequence (P53041 whole entry, looked up): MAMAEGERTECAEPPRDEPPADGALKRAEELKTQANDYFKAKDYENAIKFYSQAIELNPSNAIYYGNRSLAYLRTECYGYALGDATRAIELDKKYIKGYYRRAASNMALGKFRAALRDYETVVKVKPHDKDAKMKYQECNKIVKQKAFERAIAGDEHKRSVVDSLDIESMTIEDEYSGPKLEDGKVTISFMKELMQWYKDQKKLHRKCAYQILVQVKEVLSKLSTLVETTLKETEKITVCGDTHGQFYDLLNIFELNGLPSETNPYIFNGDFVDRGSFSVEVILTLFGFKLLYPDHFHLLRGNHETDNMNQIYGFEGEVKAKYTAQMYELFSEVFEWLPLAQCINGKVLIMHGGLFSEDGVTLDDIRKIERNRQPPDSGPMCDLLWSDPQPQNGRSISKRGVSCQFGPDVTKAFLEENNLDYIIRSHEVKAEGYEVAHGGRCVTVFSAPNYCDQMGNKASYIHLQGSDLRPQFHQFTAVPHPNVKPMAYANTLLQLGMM
Fh CTSL1 inh: counter-screen for PFM18AAP inhibitors: inhibitors of F. hepatica cathepsin L1; recombinant F. hepatica cathepsin L1, Z-Leu-Arg-MCA fluorescence; actives 0.49% (n = 300,000); inhibition, % at 5.96 µM;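 active means inhibition above the mean of all tested compounds plus 3 SD, set per screening campaign, cut at about 17% in these data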;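 further: 0% = plate median of test compound wells and 100% = 1 µM Z-Phe-Ala-diazomethylketone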
HCV core dimer: blocks dimerization of HCV core protein | TR-FRET GST/Flag-core106 dimerization, 1536-well | actives 0.33% (n = 300,000) | inhibition, % at 5 µM | AID 1899;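 active means inhibition above the mean of all tested compounds plus 3 SD, set per screening campaign, cut at about 45% in these data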
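assay system = GST-tagged and Flag-tagged HCV core protein residues 1-106 | controls = unlabelled core106 and no-GST-core106 wells | incubation = compound-protein-antibody incubation 4 h at 22.5 °C | probe or stimulus = Eu donor and XL665 acceptor anti-tag antibodies | read-out = % inhibition based on acceptor/donor emission ratio | signal = TR-FRET 671 and 617 nm emission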
PP1 counter: PP1-alpha (human) inhibition in PP5 counter-screen; P62136; purified PP1alpha, OMFP fluorescence; inhibition, % at 6.7 µM; actives 0.9% (n = 320,000); AID 2235;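 active means inhibition above the mean inhibition of all tested compounds plus 3 SD, computed separately for each screening campaign, cut at about 15% in these data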
* = called active by the depositor; i = inactive; ? = inconclusive; · = no result shown; + = active, no number. Compounds with a hit are over-represented: about 3.1% of the library has one in this group of screens.

SMILES | Myeloid diff 2 | NadD inh | PP5 inh | Fh CTSL1 inh | HCV core dimer | PP1 counter
CN1CCN(C(=O)C2=C[C@@H](c3ccc(Br)cc3)C[C@@H](OCc3ccc(CO)cc3)O2)CC1 | i | -5 | -7 | 17* | -18 | -7
CN1CCN(C2=C(Cl)C(=O)N(c3cccc(Cl)c3)C2=O)CC1 | i | 11 | 2 | 23* | 3 | 0
Fc1cccc(/C=N/Nc2cc(N3CCOCC3)ncn2)c1 | i | 0 | 3 | -2 | -4 | 0
O=C1C(=Cc2cccc(O)c2O)SC(=S)N1CCCN1CCOCC1 | + | 4 | · | · | · | ·
CCCS(=O)(=O)Nc1ccc(Nc2c3ccccc3nc3ccccc23)c(OC)c1 | · | 0 | · | · | · | ·
c1ccc(C[C@H]2CN=C(Nc3ccccc3)N2CC2CCCCC2)cc1 | + | 1 | · | · | · | ·
O=C(CCCC(=O)N(c1ccc(F)cc1)C(C(=O)NC1CCCC1)c1ccc(O)cc1)Nc1ccccn1 (stereo not given) | i | 5 | 3 | -3 | -6 | 3
COc1ccc(CCNC(=O)CC(=O)N/N=C/c2ccc(Br)cc2)cc1OC | i | 2 | 1 | 2 | -8 | 0
CCCc1cc(=O)n2[nH]c(NCc3ccc(OC)c(OC)c3)nc2n1 | i | 5 | 0 | -3 | -2 | -1
O=C1N=c2ccccc2=C1c1sc(=S)n(NC(=O)c2cccc(O)c2)c1O | i | 21 | · | · | · | ·
COc1ccc(C(=O)NCCN2CCOCC2)cc1OC | i | -1 | 2 | 3 | -12 | -1
Cc1ccc(OC2=NS(=O)(=O)c3ccccc32)cc1 | + | 2 | 0 | -4 | 1 | 1
O=C1/C(=C\c2cc(Br)cc(Br)c2O)SC(=S)N1Cc1ccccc1 | i | 42* | 4 | -4 | 6 | 0
CN(CCc1ccccn1)C1CCCN(S(=O)(=O)c2ccccc2)C1 (stereo not given) | i | 2 | 1 | -1 | 0 | -5
CCn1cc(C(=O)OCC(=O)Nc2c(C)cccc2C)c(=O)c2ccc(C)nc21 | i | 11 | 0 | 2 | 1 | -5
C[C@@H]1CN([C@H](C)CO)C(=O)CCCn2cc(nn2)CO[C@H]1CN(C)S(=O)(=O)c1ccccc1 | i | -1 | · | · | · | ·
COc1ccc(CNC(=O)CN(Cc2ccccc2)S(=O)(=O)c2ccc(Cl)cc2)cc1 | i | -8 | 3 | 1 | 1 | 2
C=CCn1c(C)nnc1SCC(=O)Nc1oc(C)c2c(C)n[nH]c(=O)c12 | i | -5 | 2 | 18* | -6 | -5
O=c1sc(Nc2ccccc2)nc2ccsc12 | i | 2 | 2 | 0 | 3 | -3
COc1cc(C(=O)NCCC(=O)NCCc2ccc(Cl)cc2)cc(OC)c1OC | i | -2 | 1 | 0 | 5 | -2
Oc1oc(-c2ccco2)nc1C=Nc1cccc(Cl)c1 | i | -6 | 4 | 37* | -2 | 5
COc1ccccc1-c1nnc(SCC(=O)Nc2ccc3[nH]c(=O)[nH]c3c2)n1N | · | -4 | -3 | 3 | 3 | -8
Cc1ccc2nc(N3C(=O)C(O)=C(C(=O)c4ccco4)C3c3ccc(O)cc3)sc2c1 (stereo not given) | ? | 11 | 3 | 3 | 15 | 15*
C#CCOCCOCCOCCNc1nc(N2CCN(C(=O)CCCCCCCCCCNC(=O)[C@H](CCCN=C(N)N)n3cc(C[C@@H](C)CC)nn3)CC2)nc(N2CCN(C(=O)CCCCCCCCCCNC(=O)[C@@H]([C@H](C)CC)n3cc(CCCCCN)nn3)CC2)n1 | · | · | 7 | 0 | -8 | 71*
Cc1cc(N/N=C/c2ccccc2Cl)nc(NCc2ccccc2)n1 | i | 7 | 6 | 1 | 2 | 17*
SMILES | Myeloid diff 2 | NadD inh | PP5 inh | Fh CTSL1 inh | HCV core dimer | PP1 counter
CS(=O)(=O)c1ccc(-c2sc3ccccc3c2C(=O)N2CCN(c3ccc(F)cc3)CC2)cc1 | i | 10 | · | · | · | ·
COc1cc(OC)c(OC)cc1/C=C/C(=O)c1ccc(NS(=O)(=O)c2ccc(C)cc2)cc1 | + | 21 | 1 | 4 | 26 | -1
COc1cc(NC(=O)CCNC(=O)Cn2cnc3sc4c(c3c2=O)CCCC4)cc(OC)c1OC | + | -6 | 4 | -1 | -1 | 0
Cc1ccc(C)c(NC(=O)C(OC(=O)c2ccc(CO)cc2)c2ccccc2)c1 (stereo not given) | i | -6 | · | · | · | ·
CCCCn1c(N)c(N(CC(C)C)C(=O)c2oc3ccc(Br)cc3c2C)c(=O)[nH]c1=O | i | 6 | -1 | 5 | 10 | -1
Cc1cc(NC(=O)c2ccc(S(=O)(=O)N3CCc4ccccc43)cc2)no1 | i | 20 | 2 | 3 | 72* | 8
CC1Cc2ccccc2N1Cc1nc2cc(Cl)ccc2c(=O)[nH]1 (stereo not given) | i | 23 | 2 | -1 | 72* | 7
CCCCc1ccc(NC(=O)CSCc2cc(=O)[nH][nH]2)cc1 | i | 4 | 0 | 1 | 1 | 16*
NC(=S)N/N=C/c1c(O)c(Br)cc2oc3c(c12)CCCC3 | i | 23 | -1 | 22* | 2 | -1
CCN1CCN(C(=O)c2cc3c(-c4ccc(Cl)cc4)nn(C)c3s2)CC1 | + | -3 | 5 | 12 | -3 | -11
CC1CCCN(C(=O)c2cc3c(-c4ccc(Cl)cc4)nn(C)c3s2)C1 (stereo not given) | + | -6 | -3 | 1 | 9 | -8
COc1ccc(N(C)S(=O)(=O)c2cccc(C(=O)NCc3ccc(C)cc3)c2)cc1 | i | -10 | 6 | · | · | 1
COc1ccc(-c2cc(NC(=O)c3cncn3-c3ccccc3)ccc2OC)cc1 | + | 9 | 5 | 3 | 2 | 5
Cc1ccc2sc(N(CCCN(C)C)C(=O)c3ccc(S(=O)(=O)N(C)Cc4ccccc4)cc3)nc2c1C | i | 7 | 5 | 1 | -5 | 17*
CC(C)Nc1nc(NC(C)C)nc(N(C)C(N)=O)n1 | i | -5 | 1 | -2 | 0 | -2
COc1ccccc1C(=O)Nc1cccc2nc(C)ccc12 | i | -5 | 2 | -2 | 2 | -1
COc1ccc(C(=S)N2CCOCC2)cc1OC(=O)c1cc(OC)c(OC)c(OC)c1 | + | -2 | 2 | 1 | 5 | 3
Cc1cc(N2C(=O)C(O)=C(C(=O)c3ccco3)C2c2ccc(O)cc2)no1 (stereo not given) | · | -2 | 0 | 2 | -4 | -5
COc1ccc(CN(C)C(=O)C(CCSC)NS(=O)(=O)c2ccc3c(c2)OCCO3)c(OC)c1OC (stereo not given) | i | -6 | · | · | · | ·
COCCNC(=O)CN1C(=O)COc2ccc(Cl)cc21 | i | -4 | 2 | 18* | -1 | 1
